# Source: PubChem (Broad Institute)
# IDH1 R132H inh: inhibitors of human IDH1 R132H; 0.18% of 70,000 active; inhibition, % at 10 µM; IDH1 R132H reductase, diaphorase/resazurin fluorescence, 60 min; in the data active means inhibition above about 34%; inconclusive means no clear call, values can overlap the other calls; inactive means below about 11%;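 further: 0% = DMSO and 100% = no enzyme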
# Target sequence (O75874 whole entry R132H): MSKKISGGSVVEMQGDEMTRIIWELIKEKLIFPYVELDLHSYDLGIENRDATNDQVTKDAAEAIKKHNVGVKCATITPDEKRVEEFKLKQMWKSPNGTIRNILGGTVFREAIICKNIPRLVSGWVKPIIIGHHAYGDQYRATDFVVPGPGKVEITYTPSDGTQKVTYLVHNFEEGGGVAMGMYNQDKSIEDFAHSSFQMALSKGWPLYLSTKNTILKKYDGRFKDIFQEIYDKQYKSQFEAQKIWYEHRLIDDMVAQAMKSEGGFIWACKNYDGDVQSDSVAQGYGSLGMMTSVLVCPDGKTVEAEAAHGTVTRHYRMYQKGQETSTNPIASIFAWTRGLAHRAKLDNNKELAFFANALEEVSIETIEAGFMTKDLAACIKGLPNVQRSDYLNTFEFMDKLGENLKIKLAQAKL
# GASC1 inh: blocks human GASC-1 (KDM4C) demethylase activity. Q9H3R0. GST-KDM4C 2-372, H3K9me3 peptide, LANCE TR-FRET. inhibition, % at 12.5 µM. 0.15% of 96,000 active;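 active means mean replicate inhibition above about 25%, with at least 55% of replicates also reaching it, limit read from the data, passing the limit was not always enough; inconclusive means only one of those two conditions met; inactive means neither condition met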
#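 Compound: one test concentration per compound; Material: GST-GASC-1 enzyme fragment 2-372; Amount: GASC-1 enzyme at 10 nM final in reaction; Also added: H3K9me3 peptide substrate, Fe(II), 2-oxoglutarate; Technique: LANCE TR-FRET; Times: 30 min demethylation and 1 h detection at room temperature.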
# Pf Dd2 inh: P. falciparum Dd2 growth inhibition | 2.3% of 94,000 active | SYBR Green, 72 h; hits give low values | activity change, % at 10 µM; in the data active means activity change below about -80%; inconclusive means no clear call, values can overlap the other calls
# T cruzi growth-1: inhibitors of T. cruzi proliferation; T. cruzi beta-gal in NIH3T3, GalScreen luminescence, 90 h; inhibition, % at 8.34 µM; 5.9% of 77,000 active;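 active means mean inhibition above about 93%, with at least 55% of replicates each passing it, limit read from the data, passing the limit was not always enough; inconclusive means only one of those two conditions holds; inactive means neither condition holds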
# T cruzi growth-2: inhibitors of T. cruzi proliferation. shares compounds with T cruzi growth-1. T. cruzi beta-gal in NIH3T3, GalScreen luminescence, 90 h. inhibition, % at 8.35 µM. 72% of 5,600 active. AID 651739;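 active means mean replicate inhibition above about 95% and at least 55% of replicates individually reaching it, limit read from the data; inconclusive means only one of the two criteria is met; inactive means neither criterion is met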
# T cruzi growth-3: inhibitors of T. cruzi proliferation; T. cruzi beta-gal in NIH3T3, GalScreen luminescence, 90 h; shares compounds with T cruzi growth-1; inhibition, % at 2.09 µM; 21% of 5,600 active; AID 651740;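 active means mean inhibition above about 95%, with at least 55% of replicates also reaching it, limit read from the data; inconclusive means meets just one of the two conditions; inactive means meets neither condition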;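 further: plate controls were neutral control median for no effect and positive control median for full effect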
# NIH3T3 tox: cytotoxicity in mouse NIH/3T3 fibroblasts. shares compounds with T cruzi growth-1. 14% of 5,600 active. cytotoxicity (signal decrease), % at 8.35 µM. NIH/3T3 viability, CellTiter-Glo ATP luminescence, 90 h;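 active means mean signal decrease across replicates above about 35% based on untreated-well scatter, with enough replicates individually passing, limit read from the data; inconclusive means no rule stated though some were filed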;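 further: 0% = median of neutral control wells and 100% = median of positive control wells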
# NIH3T3 tox 2: NIH/3T3 (mouse) viability loss; NIH/3T3 viability, CellTiter-Glo ATP luminescence, 90 h; shares compounds with T cruzi growth-1; AID 651744; 56% of 5,600 active; inhibition, % at 24.9 µM;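 active means mean loss of cell viability signal at or above a set limit, and enough replicates individually reaching it; inconclusive means meets only the mean limit or only the replicate share; inactive means meets neither condition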;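 further: 0% = median of neutral control wells and 100% = median of positive control wells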
# An asterisk follows results filed as active; ? = inconclusive; / = no result shown. The list is not random: actives were taken first. Their share in the collection is about 5.8%.
SMILES,IDH1 R132H inh,GASC1 inh,Pf Dd2 inh,T cruzi growth-1,T cruzi growth-2,T cruzi growth-3,NIH3T3 tox,NIH3T3 tox 2
C[C@H](CO)N1C[C@H](C)[C@@H](CN(C)C)Oc2cc(-c3cccc(C#N)c3)ccc2S1(=O)=O,0,1,-11,53,/,/,/,/
Cc1cc(C)cc(N(C(C)C(=O)Nc2cccc3ccccc23)S(C)(=O)=O)c1 (configuration not stated),0,/,/,/,/,/,/,/
O=C(Nc1ccc(F)cc1)N1C[C@H]2[C@@H](c3ccccc31)[C@@H](CO)N2Cc1ccccc1Cl,/,0,-9,?,101*,8,-10,-5
O=C(C1CC1)N1CC2(C1)[C@H](c1ccccc1)[C@@H](CO)N2C(=O)CC1CC1,/,-4,49,/,/,/,/,/
C/C=C/c1ccc2c(c1)O[C@@H](CN(C)C(=O)Nc1cccc(F)c1)[C@H](C)CN([C@@H](C)CO)S2(=O)=O,0,2,1,97*,84,35,19,63*
CCCNC(=O)Nc1ccc2c(c1)OC[C@H](C)N(C(=O)CC)C[C@H](C)[C@@H](OC)CN(C)C2=O,/,-2,13,/,/,/,/,/
C[C@H]1CN([C@@H](C)CO)C(=O)c2cc(-c3cncnc3)cnc2O[C@H]1CN(C)C(=O)CN1CCOCC1,0,2,19,/,/,/,/,/
O=S(=O)(c1ccc(F)cc1)N1CCCCN2[C@@H](CO)[C@H](c3ccc(C#CC4CC4)cc3)[C@@H]2C1,/,1,-29,?,109*,44,44*,103*
C[C@@H]1CN([C@@H](C)CO)C(=O)Cc2cc(NC(=O)Cc3ccccc3)ccc2O[C@H]1CN(C)Cc1ccc(C(=O)Nc2ccccc2N)cc1,-1,17,-16,/,/,/,/,/
CCCNC(=O)C[C@H]1CC[C@@H]2[C@H](COc3ccc(NC(=O)c4cc(F)cc(F)c4)cc3C(=O)N2C)O1,/,0,2,8,/,/,/,/
Cc1nc(SCC(=O)Nc2ccccc2[N+](=O)[O-])c2c(C)c(C)sc2n1,0,/,/,/,/,/,/,/
C[C@@H]1CN([C@H](C)CO)C(=O)c2cc(NC(=O)Nc3cccc4ccccc34)ccc2O[C@@H]1CN(C)Cc1ccc(C(F)(F)F)cc1,2,0,-8,92*,97*,88,47*,38*
CCCC#Cc1ccc([C@@H]2[C@H](CO)N3CCCCN(C(=O)NC4CCCC4)C[C@@H]23)cc1,/,-3,-43,?,109*,89,14,103*
C[C@H](CO)N1C[C@H](C)[C@@H](CN(C)Cc2ccccc2)OCCCC[C@H](C)Oc2ccc(NS(=O)(=O)c3ccc(Cl)cc3)cc2C1=O,/,-1,20,68,/,/,/,/
C[C@@H]1CN([C@@H](C)CO)C(=O)c2cc(NC(=O)NC3CCCCC3)ccc2O[C@@H](C)CCCCO[C@H]1CN(C)S(=O)(=O)c1cccs1,1,-1,-70,53,/,/,/,/
N#Cc1cccc(-c2ccc([C@H]3[C@@H](CO)N4CCCCN(Cc5ccccc5F)C[C@@H]34)cc2)c1,/,-2,22,99*,104*,77,14,97*
COc1ccc(S(=O)(=O)Nc2ccc3c(c2)CC(=O)N([C@H](C)CO)C[C@H](C)[C@@H](CN(C)Cc2ccc(C(=O)O)cc2)O3)cc1,-2,15,11,/,/,/,/,/
CCCNC(=O)N(C)C[C@@H]1Oc2cc(C#Cc3cccc(F)c3)ccc2S(=O)(=O)N([C@@H](C)CO)C[C@H]1C,8,0,-44,108*,100*,57,54*,67*
C[C@@H]1CN([C@H](C)CO)S(=O)(=O)c2ccc(C3=CCCC3)cc2O[C@@H]1CN(C)Cc1ccncc1,/,4,-19,74,/,/,/,/
C[C@H](CO)N1C[C@H](C)[C@@H](CN(C)C(=O)C2CCCCC2)Oc2cc(C#CC3CC3)ccc2S1(=O)=O,/,-2,-9,?,105*,71,18,43*
COCC(=O)Nc1ccc2c(c1)[C@H]1C[C@H](CC(=O)NCc3ccc(-c4ccccc4)cc3)O[C@H](CO)[C@H]1O2,-1,4,-50,111*,70,28,-19,18
Cc1ccc(S(=O)(=O)N(C)C[C@H]2OCCCC[C@@H](C)Oc3ccc(NC(=O)NC4CCCCC4)cc3C(=O)N([C@H](C)CO)C[C@H]2C)cc1,/,-1,-79,99*,105*,?,-34,14
Cc1ccc(-c2cnc3c(c2)C(=O)N([C@@H](C)CO)C[C@H](C)[C@@H](CN(C)CC2CCCC2)O3)cc1,-1,-2,-69,103*,108*,43,?,105*
CN1C(=O)c2cc(NC(=O)c3ccc(F)cc3)ccc2OC[C@H]2O[C@@H](CC(=O)NCC3CCCCC3)CC[C@H]21,/,4,-3,101*,113*,61,39*,61*
C[C@@H]1CN([C@@H](C)CO)C(=O)Cc2cc(N(C)C)ccc2O[C@@H]1CN(C)Cc1ccc(C(F)(F)F)cc1,2,0,10,49,/,/,/,/
SMILES,IDH1 R132H inh,GASC1 inh,Pf Dd2 inh,T cruzi growth-1,T cruzi growth-2,T cruzi growth-3,NIH3T3 tox,NIH3T3 tox 2
C[C@@H]1CN([C@H](C)CO)C(=O)Cc2cc(N(C)C)ccc2O[C@H]1CN(C)Cc1ccc(C(F)(F)F)cc1,-3,0,41,108*,89,64,4,14
COc1cccc(NC(=O)N(C)C[C@H]2Oc3cc(C#Cc4ccncc4)ccc3S(=O)(=O)N([C@H](C)CO)C[C@@H]2C)c1,0,0,-54,19,/,/,/,/
Cc1cc(C)cc(N(CC(=O)Nc2c(C)cc(C)cc2C)S(C)(=O)=O)c1,-1,/,/,/,/,/,/,/
C[C@H](CO)N1C[C@H](C)[C@H](CN(C)C(=O)c2cccc(F)c2)Oc2cc(-c3ccncc3)ccc2S1(=O)=O,6,0,-43,109*,89,80,3,28
CCCN(C)C[C@H]1OCCCC[C@@H](C)Oc2ccc(NC(=O)Cc3ccccc3)cc2C(=O)N([C@H](C)CO)C[C@H]1C,0,0,-44,92,/,/,/,/
COc1ccc(C#Cc2ccc([C@@H]3[C@H](CO)N4CCCCN(C(=O)Nc5ccc(F)cc5)C[C@@H]34)cc2)cc1,/,0,-67,111*,105*,109*,119*,103*
